Drawing on ChEMBL document CHEMBL1177891, “Synthesis and bioassay of pyrrolyl oxazolines and thiazolines” (2010), this text covers zone of inhibition and inhibition for ten compounds.

As usually defined, the inhibition is the drop in the measured response relative to a control, in per cent.

What all share (type): functional
Assay [1] deals with Staphylococcus aureus. The experiment in a line: Antibacterial activity against Staphylococcus aureus at 200 ug/disk after 24 hrs by disk diffusion method. As to conditions: read-out: IZ. The gist of the method: (§1)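 Agar disc diffusion on nutrient agar with NCIM bacteria. 6 mm sterile paper discs moistened with compound in DMSO (100 or 200 μg/disc) placed on pre-inoculated plates. Incubated at 37 °C; growth-inhibition zone diameter measured after 24 h. Chloramphenicol control.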
A general note: Agar diffusion results depend on both activity and mobility in agar.

The subject of assay [2] is Klebsiella pneumoniae. The experiment in a line: Antibacterial activity against Klebsiella pneumoniae at 200 ug/disk after 24 hrs by disk diffusion method. As to conditions: read-out: IZ. In short, it runs like this: as §1
In assay [3] the test system is Aspergillus niger. As to the kind of experiment: Antifungal activity against Aspergillus niger at 200 ug/disk after 48 hrs by disk diffusion method. The settings on record: read-out: IZ. In short, it runs like this: (§2)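 Fungi from NCIM on nutrient agar plates, pre-inoculated. 6 mm paper discs carrying 100 or 200 μg compound in DMSO applied. Plates incubated at 37 °C and inhibition zone diameter measured at 48 h. Ketoconazole control.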

For assay [4], the system named is Bacillus subtilis. As to the kind of experiment: Antibacterial activity against Bacillus subtilis at 100 ug/disk after 24 hrs by disk diffusion method. As to conditions: read-out: IZ. In short, it runs like this: as §1
For assay [5], the system named is Aspergillus niger. The experiment in a line: Antifungal activity against Aspergillus niger at 100 ug/disk after 48 hrs by disk diffusion method. The settings on record: read-out: IZ. In short, it runs like this:
as §2

A short description of assay [6]: Antioxidant activity assessed as inhibition of nitric oxide production at 100 uM. The gist of the method: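 Sodium nitroprusside ([…]) in phosphate buffer pH 7.4 incubated with 100 μM compound (dioxane/methanol) at 25 °C for 120 min; solvent-only control. Aliquots mixed 1:1 with Griess reagent (1% sulfanilamide, 0.1% N-naphthylethylenediamine, 2% phosphoric acid). Absorbance at 546 nm, triplicate.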

The subject of assay [7] is Curvularia lunata. The experiment in a line: Antifungal activity against […] lunata at 200 ug/disk after 48 hrs by disk diffusion method. The settings on record: read-out: IZ. In short, it runs like this: as §2
For assay [8], the system named is Fusarium solani. The experiment in a line: Antifungal activity against Fusarium solani at 200 ug/disk after 48 hrs by disk diffusion method. As to conditions: read-out: IZ. The gist of the method: as §2
The subject of assay [9] is Proteus vulgaris. As to the kind of experiment: Antibacterial activity against Proteus vulgaris at 200 ug/disk after 24 hrs by disk diffusion method. As to conditions: read-out: IZ. In short, it runs like this: as §1
Assay [10] has as its system Curvularia lunata. The experiment in a line: Antifungal activity against Curvularia lunata at 100 ug/disk after 48 hrs by disk diffusion method. As to conditions: read-out: IZ. The gist of the method: as §2
Assay [11] relates to Radical scavenging activity. The experiment in a line: Antioxidant activity assessed as DPPH radical scavenging activity at 100 uM. The gist of the method:
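Compound (100 μM) added to 100 μM DPPH in dioxane/ethanol. Kept at ambient temperature 20 min, then absorbance read at 517 nm. Percent DPPH scavenging taken from difference between test and control.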

Assay [12] relates to Bacillus subtilis. As to the kind of experiment: Antibacterial activity against Bacillus subtilis at 200 ug/disk after 24 hrs by disk diffusion method. The settings on record: read-out: IZ. In short, it runs like this:
as §1

For assay [13], the system named is Klebsiella pneumoniae. The experiment in a line: Antibacterial activity against Klebsiella pneumoniae at 100 ug/disk after 24 hrs by disk diffusion method. The settings on record: read-out: IZ. In short, it runs like this: as §1
A short description of assay [14]: Antioxidant activity assessed as increase in reducing power at 100 uM. In short, it runs like this:
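Oyaizu method. Compound at 100 μM in methanol mixed with 0.2 M phosphate buffer pH 6.6 and 1% potassium ferricyanide, 50 °C for 20 min. 10% TCA added, then centrifuged 3000 rpm for 10 min. Upper layer mixed with water and 0.1% FeCl3; absorbance read at 700 nm.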

In assay [15] the test system is Staphylococcus aureus. As to the kind of experiment: Antibacterial activity against Staphylococcus aureus at 100 ug/disk after 24 hrs by disk diffusion method. As to conditions: read-out: IZ. In short, it runs like this: as §1
The subject of assay [16] is Proteus vulgaris. The experiment in a line: Antibacterial activity against Proteus vulgaris at 100 ug/disk after 24 hrs by disk diffusion method. The settings on record: read-out: IZ. The gist of the method:
as §1

Assay [17] concerns Fusarium solani. The experiment in a line: Antifungal activity against Fusarium solani at 100 ug/disk after 48 hrs by disk diffusion method. The settings on record: read-out: IZ. In short, it runs like this: as §2

As for `O=S(=O)(CC1=NCCO1)c1c[nH]cc1S(=O)(=O)c1ccc(Cl)cc1`, the zone of inhibition at 200 µg/disc stood at 19 mm in assay [1]; 17 mm in assay [2]; 22 mm in assay [3]; 23 mm in [7]; 23 mm in assay [8]; 14 mm in assay [9]. Moreover, the zone of inhibition at 200 µg/disc in assay [12] was 19 mm. Also, the zone of inhibition at 100 µg/disc came to 16 mm in assay [4]; 21 mm in assay [5]; 20 mm in [10]; 15 mm in assay [13]; 17 mm in assay [15]; 12 mm in [16]. The zone of inhibition at 100 µg/disc in assay [17] was 21 mm. Moreover, the inhibition in assay [6] stood at 92.1%; in assay [11], 91.5%; in assay [14], 89.4%.

As for `O=S(=O)(/C=C/S(=O)(=O)c1ccc(Cl)cc1)CC1=NCCS1`, the zone of inhibition at 200 µg/disc in assay [1] was determined as 28 mm; in [2], 23 mm; in assay [3] it was 29 mm; in [7], 28 mm; in [8] it was 31 mm; in [9], 22 mm. The zone of inhibition at 200 µg/disc in assay [12] was 31 mm. Besides, the zone of inhibition at 100 µg/disc in assay [4] was determined as 29 mm; in assay [5], 27 mm; in assay [10] it was 24 mm; in assay [13], 22 mm; in assay [15], 27 mm; in assay [16] it was 21 mm. In addition, the zone of inhibition at 100 µg/disc in assay [17] worked out at 29 mm. Besides, the inhibition in assay [6] is 32.3%; in [11], 33.5%; in [14], 28.3%.

Turning to `Cc1ccc(S(=O)(=O)c2c[nH]cc2S(=O)(=O)CC2=NCCS2)cc1`, the zone of inhibition at 200 µg/disc was determined as 26 mm in [1]; 21 mm in assay [2]; 35 mm in [3]; 32 mm in assay [7]; 31 mm in assay [8]; 19 mm in assay [9]. In assay [12], the zone of inhibition at 200 µg/disc came out at 24 mm. Further, the zone of inhibition at 100 µg/disc in assay [4] was 22 mm; in assay [5] it was 31 mm; in assay [10] it was 28 mm; in assay [13], 20 mm; in [15] it was 23 mm; in assay [16], 17 mm. For the same compound, the zone of inhibition at 100 µg/disc in assay [17] was found to be 29 mm. For the same compound, the inhibition in assay [6] is 23.7%; in [11], 23.2%; in [14], 22.9%.

For `O=C1O[C@H]([C@@H](O)CO)C(O)=C1O`, the values for the inhibition in assay [6] and in assay [11] were 96.9% and 95.4%, respectively.

As for `Cc1ccc(S(=O)(=O)/C=C/S(=O)(=O)CC2=NCCS2)cc1`, the zone of inhibition at 200 µg/disc turned out to be 23 mm in [1]; 20 mm in assay [2]; 23 mm in [3]; 24 mm in assay [7]; 25 mm in assay [8]; 18 mm in [9]. In [12], the zone of inhibition at 200 µg/disc was determined as 21 mm. Further, the zone of inhibition at 100 µg/disc stood at 19 mm in [4]; 20 mm in assay [5]; 21 mm in assay [10]; 17 mm in assay [13]; 20 mm in assay [15]; 15 mm in assay [16]. Also, in assay [17], the zone of inhibition at 100 µg/disc amounted to 22 mm. Also, the inhibition turned out to be 21.7% in assay [6], 22.2% in assay [11] and 21.2% in assay [14].

`O=S(=O)(/C=C/S(=O)(=O)c1ccccc1)CC1=NCCS1`: the zone of inhibition at 200 µg/disc in [1] amounted to 24 mm; in [2], 21 mm; in [3], 28 mm; in assay [7] it was 26 mm; in assay [8] it was 29 mm; in [9] it was 18 mm. For the same compound, the zone of inhibition at 200 µg/disc in assay [12] worked out at 23 mm. Besides, the zone of inhibition at 100 µg/disc in assay [4] came out at 22 mm; in [5], 26 mm; in assay [10] it was 24 mm; in assay [13], 19 mm; in assay [15], 21 mm; in assay [16], 17 mm. The zone of inhibition at 100 µg/disc in assay [17] amounted to 26 mm. Also, the inhibition in assay [6] came to 30.4%; in assay [11] it was 29.3%; in assay [14], 29.3%.

For the compound `Cc1ccc(S(=O)(=O)c2c[nH]cc2S(=O)(=O)CC2=NCCO2)cc1`, the zone of inhibition at 200 µg/disc in [1] was determined as 15 mm; in assay [2] it was 13 mm; in assay [3] it was 21 mm; in assay [7] it was 21 mm; in assay [8], 20 mm; in [9], 13 mm. In assay [12], the zone of inhibition at 200 µg/disc was determined as 14 mm. The zone of inhibition at 100 µg/disc in assay [4] is 13 mm; in [5], 17 mm; in assay [10], 17 mm; in assay [13], 10 mm; in [15], 12 mm; in assay [16], 11 mm. Besides, in [17], the zone of inhibition at 100 µg/disc is 18 mm. Besides, the values for the inhibition in assay [6], in assay [11] and in [14] were 78.5%, 76.1% and 77.3%, respectively.

Take `O=S(=O)(/C=C/S(=O)(=O)c1ccccc1)CC1=NCCO1`: the zone of inhibition at 200 µg/disc in assay [1] was determined as 13 mm; in assay [3] it was 19 mm; in assay [7], 18 mm; in assay [8], 15 mm; in [12], 12 mm. Further, the zone of inhibition at 100 µg/disc in [4] is 10 mm; in [5], 17 mm; in [10], 16 mm; in [15], 11 mm; in [17], 14 mm. Moreover, the values for the inhibition in [6], in assay [11] and in assay [14] were 82.1%, 83.7% and 79.5%, respectively.

In the case of `Cc1ccc(S(=O)(=O)/C=C/S(=O)(=O)CC2=NCCO2)cc1`, the zone of inhibition at 200 µg/disc in assay [1] came to 13 mm; in [3], 16 mm; in assay [7], 19 mm; in assay [8], 17 mm; in [12] it was 11 mm. Moreover, the zone of inhibition at 100 µg/disc in assay [4] came out at 9 mm; in assay [5], 14 mm; in [10], 18 mm; in assay [15], 10 mm; in assay [17], 14 mm. Moreover, the values for the inhibition in [6], in assay [11] and in [14] were 74.2%, 73.9% and 73.5%, respectively.

For `Cc1cc(C(C)(C)C)c(O)c(C(C)(C)C)c1`, the inhibition in assay [14] came to 92.3%.
